Experiments:
tumors = details: cited from earlier work
PC-3 prostate tumors = details: xenografted PC-3 model; cited from earlier work
[1] = system: VEGF and PDGF receptor families; details: in vitro; cited from earlier work
integrin αvβ3 = assay: ^99mTc-3P-RGD2 SPECT/CT tumor uptake during linifanib therapy, MDA-MB-435 model; assay type: in vivo, athymic nude mice
Method in brief: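 Size-matched groups (n = 5; mean tumor 180 ± 90 mm3) of female nude mice with fat-pad MDA-MB-435 tumors received vehicle (0.15% HPMC, 2% ethanol, 5% Tween 80, 20% PEG400, 73% saline) or test compound at 12.5 mg/kg orally twice daily (>8 h apart) from day 0. Radiotracer (>95% radiochemical purity, in saline) was given i.v. Multi-pinhole SPECT/CT on days -1, 1, 4 and 11 was quantified as %ID and %ID/cm3.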

MDA-MB-435 tumors = assay: Tumor immunohistochemistry; assay type: in vivo, athymic nude mice
Method in brief: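 Fat-pad MDA-MB-435 tumors came from mice given vehicle or oral test compound (12.5 mg/kg twice daily) and were harvested on days -1, 1, 4 and 11. Frozen 5 μm OCT sections were fixed in ice-cold acetone (10 min) and blocked in 10% goat serum (30 min). They were stained 1 h with hamster anti-integrin β3 and rat anti-CD31 (1:100), then Cy3/FITC secondaries (1:100), and read by fluorescence microscopy. H&E sections were examined for blood vessels.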

[2] = system: pre-clinical tumor models; details: variety of pre-clinical tumor models; cited from earlier work
U87MG gliomas = details: xenografted U87MG model; cited from earlier work
tumor = details: 2 days after sunitinib therapy; cited from earlier work
integrin αvβ3 and αvβ5 = details: low concentrations; cited from earlier work
[3] = 12.5 mg/kg orally twice daily, as early as 24 h, SPECT/CT quantification, n = 5

Question: For `Cc1nc(Nc2ncc(C(=O)Nc3c(C)cccc3Cl)s2)cc(N2CCN(CCO)CC2)n1` [dasatinib], which “uptake of ^64Cu-DOTA-RGD in the treated tumors” value (tumors) is on record?
Answer: significantly reduce

Question: With `Cc1ccc(F)c(NC(=O)Nc2ccc(-c3cccc4[nH]nc(N)c34)cc2)c1` [linifanib] as the compound, how does the “tumor volume or tumor uptake of ^99mTc-3P-RGD2 after linifanib treatment” value (PC-3 prostate tumors) read?
Answer: no significant changes

Question: And the “phosphorylation of members of VEGF and PDGF receptor families” value [1]?
Answer: inhibit the phosphorylation

Question: And the “%ID tumor uptake of ^99mTc-3P-RGD2 in linifanib-treated group” value (integrin αvβ3; [3])?
Answer: dramatic reduction

Question: What about the “%ID/cm^3 tumor uptake of ^99mTc-3P-RGD2 in linifanib-treated group” value (integrin αvβ3; [3]) of the same compound?
Answer: dramatic reduction

Question: What about the “tumor uptake (%ID and %ID/g) of ^99mTc-3P-RGD2 in linifanib-treated group” value (integrin αvβ3; over the next 10 days after the first 24 h of linifanib therapy) of the same compound?
Answer: steady tumor uptake reduction

Question: And the blood vessel density (MDA-MB-435 tumors; H&E staining of tumor slices, within 24 h after initiation of linifanib therapy)?
Answer: dramatically reduced

Question: And the “integrin αvβ3 on neovasculature” value (MDA-MB-435 tumors; IHC staining of tumor slices, after 24 h of linifanib therapy)?
Answer: disappeared almost completely

Question: What about the “tumor cell integrin αvβ3 expression level” value (MDA-MB-435 tumors; IHC staining of tumor slices, during the 11-day period of linifanib therapy) of the same compound?
Answer: decreased steadily

Question: And the “effect on tumors in vivo” value [2]?
Answer: pronounced regression of tumors

Question: What about the “tumor uptake (%ID and %ID/cm^3) and T/M ratios of ^99mTc-3P-RGD2 after linifanib treatment” value (U87MG gliomas) of the same compound?
Answer: significant decrease

Question: Which “tumor uptake of [^18F]AH111585 after sunitinib therapy” value (tumor) does the source give for `CCN(CC)CCNC(=O)c1c(C)[nH]c(/C=C2\C(=O)Nc3ccc(F)cc32)c1C` [sunitinib] here?
Answer: significantly reduced

Question: For Cilengitide, which “effect on tumor growth and angiogenesis” value (integrin αvβ3 and αvβ5) is on record?
Answer: stimulate tumor growth and angiogenesis

Source: paper PMC3841333 (Theranostics, 2013)
